Test results as given in ChEMBL document CHEMBL1765029, “Synthesis and biological evaluation of estradiol linked pyrrolo[2,1-c][1,4]benzodiazepine (PBD) conjugates as potential anticancer agents” (2011).
The source made the active and inactive calls. The calls are words filed in the database; no cut-off is given here.

What was measured:
MCF7 [1] = assay: Cell cycle arrest in human MCF7 cells assessed as accumulation at G2/M phase using propidium iodide staining at 4 uM after 24 hrs by flow cytometry; assay type: functional
Outline: (§1)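 MCF-7 cells (5 × 10⁵ per 60 mm dish) grown 24 h, then exposed to 4 µM compound for a further 24 h; DMSO-treated control. Cells trypsinised, fixed in ice-cold 70% ethanol at 4 °C for 30 min, RNase-treated (1 mg/mL, 37 °C, 30 min), stained with propidium iodide/citrate/Triton X-100. DNA content read on 20,000 events by flow cytometry; percent cells per phase reported.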

MCF7 [2] = assay: Cytotoxicity against human MCF7 cells at 4 uM after 24 hrs by MTT assay; assay type: functional, cell-based
Outline: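 MCF-7 cells seeded at 10,000 per well, incubated overnight, then treated at 4 µM for 24 h; DMSO control. Medium replaced with MTT, 2 h at 37 °C. Formazan solubilised in extraction buffer, absorbance read at 570 nm, expressed as percent viability.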

MCF7 [3] = assay: Cell cycle arrest in human MCF7 cells assessed as accumulation at S phase using propidium iodide staining at 4 uM after 24 hrs by flow cytometry; assay type: functional; outline: as §1
ZR-75-1 = assay: Cytotoxicity against human ZR-75-1 cells by sulforhodamine B method; assay type: functional
[4] = Cytotoxicity against human DWD cells by sulforhodamine B method; assay type: functional
MCF7 [5] = assay: Cell cycle arrest in human MCF7 cells assessed as accumulation at G1 phase using propidium iodide staining at 4 uM after 24 hrs by flow cytometry; assay type: functional; outline: as §1
MCF7 [6] = assay: Cell cycle arrest in human MCF7 cells assessed as accumulation at G0 phase using propidium iodide staining at 4 uM after 24 hrs by flow cytometry; assay type: functional; outline: as §1
COLO 205 = assay: Cytotoxicity against human COLO205 cells by sulforhodamine B method; assay type: functional
Tubulin (Homo sapiens) = Tubulin (Homo sapiens) (UniProt P68371+Q9H4B7+P0DPH7+P68366+Q13509+Q71U36+P04350+Q3ZCM7+P07437+P68363+Q9BQE3+Q6PEY2+Q13885+Q9BVA1+Q9BUF5); assay: Inhibition of tubulin polymerization in human MCF7 cells assessed as disruption of microtubule network at 4 uM after 24 hrs by DAPI based immunofluorescence assay; assay type: cell-based
Outline: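 MCF-7 cells on glass coverslips incubated 24 h with or without 4 µM compound. Fixed in 4% paraformaldehyde/0.02% glutaraldehyde, permeabilised in −20 °C methanol, blocked 1 h in 1% BSA/PBS. Stained with mouse anti-tubulin primary and Cy3 anti-mouse IgG secondary, nuclei with DAPI. Confocal images scored for microtubule integrity; nocodazole as reference.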

PC-3 = assay: Cytotoxicity against human PC3 cells by sulforhodamine B method; assay type: functional
A2780 = assay: Cytotoxicity against human A2780 cells by sulforhodamine B method; assay type: functional
MCF7 [7] = assay: Induction of apoptosis in human MCF7 cells assessed up-regulation of p53 protein level at 4 uM after 24 hrs by Western blot analysis; assay type: functional, cell-based
Outline: (§2)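 MCF-7 cells (5 × 10⁵ per 60 mm dish) grown 24 h, then treated at 4 µM for 24 h. Lysis in ice-cold RIPA buffer with protease/phosphatase inhibitors; protein measured by Bradford. Fifty µg per lane resolved on 12% SDS-PAGE and transferred to PVDF. Blocked 2 h, primary antibody overnight at 4 °C, chemiluminescent detection; β-actin as loading control.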

A549 = assay: Cytotoxicity against human A549 cells by sulforhodamine B method; assay type: functional
MCF7 [8] = assay: Cytotoxicity against human MCF7 cells by sulforhodamine B method; assay type: functional
MCF7 [9] = assay: Induction of apoptosis in human MCF7 cells assessed up-regulation of p21 protein level at 4 uM after 24 hrs by Western blot analysis; assay type: functional, cell-based; outline: as §2
MCF7 [10] = assay: Induction of apoptosis in human MCF7 cells assessed as up-regulation of Bax gene at 4 uM after 24 hrs by Western blot analysis; assay type: functional, cell-based; outline: as §2
HOP-62 = assay: Cytotoxicity against human HOP62 cells by sulforhodamine B method; assay type: functional
MCF7 [11] = assay: Induction of apoptosis in human MCF7 cells assessed as activation of procaspase-7 at 4 uM after 24 hrs by Western blot analysis; assay type: functional, cell-based; outline: as §2
MCF7 [12] = assay: Induction of apoptosis in human MCF7 cells assessed as DNA fragmentation at 4 uM after 24 hrs by TUNEL assay relative to control; assay type: functional, cell-based
Outline: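 MCF-7 cells treated at 4 µM for 24 h; untreated cells as control. Nuclear DNA fragmentation detected by TdT-mediated fluorescein-dUTP nick-end labelling (ApoAlert kit). Labelled cells imaged by confocal microscopy, green stain marking TUNEL-positive cells.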

SiHa = assay: Cytotoxicity against human SiHa cells by sulforhodamine B method; assay type: functional
KB = assay: Cytotoxicity against human KB cells by sulforhodamine B method; assay type: functional
MCF7 [13] = assay: Reduction in Cdk1 protein level in human MCF7 cells at 4 uM after 24 hrs by Western blot analysis; assay type: functional, cell-based; outline: as §2
[14] = Cytotoxicity against human Gurav cells by sulforhodamine B method; assay type: functional
MCF7 [15] = assay: Down regulation of HDAC-1 protein in human MCF7 cells at 4 uM after 24 hrs by Western blot analysis; assay type: functional, cell-based; outline: as §2
MCF7 [16] = assay: Down regulation of HDAC-3 protein in human MCF7 cells at 4 uM after 24 hrs by Western blot analysis; assay type: functional, cell-based; outline: as §2
MCF7 [17] = assay: Down regulation of NF-kappa B p65 protein in human MCF7 cells at 4 uM after 24 hrs by Western blot analysis; assay type: functional, cell-based; outline: as §2

inhibition (Tubulin (Homo sapiens)) | Compound | Activity (MCF7 [1]) [%] | Activity (MCF7 [2]) | Activity (MCF7 [3]) [%] | GI50 (ZR-75-1) [nM] | GI50 [4] [nM] | Activity (MCF7 [5]) [%] | Activity (MCF7 [6]) [%] | GI50 (COLO 205) [nM] | GI50 (PC-3) [nM] | GI50 (A2780) [nM] | Activity (MCF7 [7]) | GI50 (A549) [nM] | GI50 (MCF7 [8]) [nM] | Activity (MCF7 [9]) | Activity (MCF7 [10]) | GI50 (HOP-62) [nM] | Activity (MCF7 [11]) | GI50 (SiHa) [nM] | GI50 (KB) [nM] | further results
Active | COc1cc2c(cc1OCc1cn(CCCCCOc3ccc4c(c3)CC[C@@H]3[C@@H]4CC[C@]4(C)[C@@H](O)CC[C@@H]34)nn1)N=C[C@@H]1C[C@@H](F)CN1C2=O | 32.4 | Active | 25.8 | < 100 | 120 | 42.5 | 0.82 | 120 | < 100 | < 100 | Active | < 100 | < 100 | Active | Active | 110 | Active | 110 | < 100 | Activity (MCF7 [12]): Active
– | COc1cc2c(cc1O)N=C[C@@H]1CCCN1C2=O | 4.83 | Active | 13 | – | – | 73.66 | 8.5 | 110 | 200 | 140 | – | 160 | 170 | – | – | 150 | – | 170 | 170 | Activity (MCF7 [13]): Active; GI50 [14]: 160 nM
Active | COc1cc2c(cc1OCc1cn(CCCOc3ccc4c(c3)CC[C@@H]3[C@@H]4CC[C@]4(C)[C@@H](O)CC[C@@H]34)nn1)N=C[C@@H]1C[C@@H](F)CN1C2=O | 36.64 | Active | 30.59 | < 100 | < 100 | 30.76 | 2 | 110 | < 100 | < 100 | Active | < 100 | < 100 | Active | Active | < 100 | Active | < 100 | < 100 | Activity (MCF7 [13]): Active; Activity (MCF7 [15]): Active; Activity (MCF7 [16]): Active; GI50 [14]: < 100 nM; Activity (MCF7 [17]): Active; Activity (MCF7 [12]): Active
